The results in this text go back to ChEMBL document CHEMBL4428062, “Human Toll-like Receptor (TLR) 8-Specific Agonistic Activity in Substituted Pyrimidine-2,4-diamines” (J Med Chem, 2016).

Experiment [1] concerns the target Toll-like receptor 2 (Homo sapiens) (UniProt O60603). The experiment can be described thus: Agonist activity at human TLR2 expressed in HEK293 cells assessed as induction of NF-kappaB activity by secreted alkaline phosphatase reporter gene assay. In kind it is cell-based. In outline:
(§1)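 HEK293 reporter lines stably co-transfected with the respective human TLR and an NF-κB/AP-1-driven secreted alkaline phosphatase gene, kept in selection medium. About 10^5 cells/ml were incubated with graded concentrations of stimuli. Supernatant sAP was read spectrophotometrically at 620 nm using a chromogenic substrate in detection medium. EC50 was taken as the arithmetic mean of quadruplicate samples.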
For orientation: In a reporter assay the amount or activity of a reporter protein is the signal.

The target in experiment [2] is Toll-like receptor 4 (Homo sapiens) (UniProt O00206). The experiment can be described thus: Agonist activity at human TLR4 expressed in HEK293 cells assessed as induction of NF-kappaB activity by secreted alkaline phosphatase reporter gene assay. Format: cell-based. An outline of the steps:
as §1

In experiment [3] the target is T1, Toll-like receptor 7 (Homo sapiens) (UniProt Q9NYK1).
T1 sequence (whole entry): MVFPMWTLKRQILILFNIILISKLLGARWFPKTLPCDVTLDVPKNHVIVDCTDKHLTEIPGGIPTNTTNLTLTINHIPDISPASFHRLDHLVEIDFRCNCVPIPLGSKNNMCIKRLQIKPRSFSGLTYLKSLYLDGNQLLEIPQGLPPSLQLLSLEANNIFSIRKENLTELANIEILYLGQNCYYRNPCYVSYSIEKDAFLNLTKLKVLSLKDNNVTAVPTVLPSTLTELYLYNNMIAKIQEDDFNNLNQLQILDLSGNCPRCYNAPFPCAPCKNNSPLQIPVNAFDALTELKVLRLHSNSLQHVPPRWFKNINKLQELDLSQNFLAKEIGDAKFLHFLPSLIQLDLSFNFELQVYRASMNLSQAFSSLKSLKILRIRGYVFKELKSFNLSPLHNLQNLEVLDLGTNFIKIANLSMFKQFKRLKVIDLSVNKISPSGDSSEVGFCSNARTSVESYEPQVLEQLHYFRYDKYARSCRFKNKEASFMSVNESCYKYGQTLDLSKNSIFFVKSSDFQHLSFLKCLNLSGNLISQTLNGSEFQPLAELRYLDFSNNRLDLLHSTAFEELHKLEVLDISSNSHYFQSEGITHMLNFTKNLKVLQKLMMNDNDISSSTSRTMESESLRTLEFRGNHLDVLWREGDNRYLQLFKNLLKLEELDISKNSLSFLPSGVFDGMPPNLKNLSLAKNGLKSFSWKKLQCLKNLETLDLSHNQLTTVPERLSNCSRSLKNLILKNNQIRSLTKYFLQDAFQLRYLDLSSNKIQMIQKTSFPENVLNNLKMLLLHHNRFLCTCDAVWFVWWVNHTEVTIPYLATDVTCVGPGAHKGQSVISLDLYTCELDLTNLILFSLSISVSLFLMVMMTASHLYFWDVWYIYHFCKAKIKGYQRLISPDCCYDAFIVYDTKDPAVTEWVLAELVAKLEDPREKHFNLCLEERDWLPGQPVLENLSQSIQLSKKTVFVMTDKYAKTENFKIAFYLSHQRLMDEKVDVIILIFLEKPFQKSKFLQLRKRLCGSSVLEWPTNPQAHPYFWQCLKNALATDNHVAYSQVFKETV
The experiment can be described thus: Agonist activity at human TLR7 expressed in HEK293 cells assessed as induction of NF-kappaB activity by secreted alkaline phosphatase reporter gene assay. In kind it is cell-based. An outline of the steps: as §1

The target in experiment [4] is T2, Toll-like receptor 8 (Homo sapiens) (UniProt Q9NR97).
T2 sequence (whole entry): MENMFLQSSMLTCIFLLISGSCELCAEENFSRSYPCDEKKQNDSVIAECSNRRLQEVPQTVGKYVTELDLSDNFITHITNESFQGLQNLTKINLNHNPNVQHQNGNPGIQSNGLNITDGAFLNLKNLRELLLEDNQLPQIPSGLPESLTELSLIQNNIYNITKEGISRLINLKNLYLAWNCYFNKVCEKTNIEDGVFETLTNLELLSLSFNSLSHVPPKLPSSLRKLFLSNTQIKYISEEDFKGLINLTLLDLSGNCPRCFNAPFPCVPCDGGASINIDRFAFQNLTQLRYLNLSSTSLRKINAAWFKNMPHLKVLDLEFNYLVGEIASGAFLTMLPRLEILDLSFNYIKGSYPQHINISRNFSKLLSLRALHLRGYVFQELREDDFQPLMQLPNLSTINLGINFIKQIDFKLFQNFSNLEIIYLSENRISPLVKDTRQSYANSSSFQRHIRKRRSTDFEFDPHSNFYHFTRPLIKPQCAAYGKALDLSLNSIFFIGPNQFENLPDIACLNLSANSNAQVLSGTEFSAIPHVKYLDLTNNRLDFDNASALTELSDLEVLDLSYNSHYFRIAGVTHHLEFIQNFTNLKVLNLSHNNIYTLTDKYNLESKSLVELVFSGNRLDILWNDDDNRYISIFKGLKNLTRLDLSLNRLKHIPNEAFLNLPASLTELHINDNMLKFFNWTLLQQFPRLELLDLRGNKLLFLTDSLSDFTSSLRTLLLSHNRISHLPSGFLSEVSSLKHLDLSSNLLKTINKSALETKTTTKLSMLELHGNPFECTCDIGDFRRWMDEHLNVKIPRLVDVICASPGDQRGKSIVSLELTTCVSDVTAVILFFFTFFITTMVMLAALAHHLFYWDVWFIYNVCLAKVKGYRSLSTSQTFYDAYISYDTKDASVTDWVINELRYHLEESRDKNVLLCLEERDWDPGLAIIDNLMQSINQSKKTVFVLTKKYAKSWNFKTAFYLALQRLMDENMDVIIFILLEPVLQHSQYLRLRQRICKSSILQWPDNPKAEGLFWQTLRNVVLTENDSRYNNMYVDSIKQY
As to the kind of experiment: Agonist activity at TLR8 in human PBMC assessed as induction of IL-1beta levels after 16 hrs by immunoassay. An outline of the steps: (§2)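 Freshly isolated human PBMC from venipuncture blood (informed consent), 10^5 cells/well, stimulated 16 h with graded concentrations of compound. Supernatants collected by centrifugation and cytokines quantified in duplicate with a multiplexed cytokine/chemokine magnetic bead array.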

Experiment [5] concerns the target T2, Toll-like receptor 8 (Homo sapiens). As to the kind of experiment: Agonist activity at TLR8 in human PBMC assessed as induction of IL-6 levels after 16 hrs by immunoassay. In outline: as §2
The target is the same in experiment [6]. As to the kind of experiment: Agonist activity at TLR8 in human PBMC assessed as Th1-biased stimulatory activity measured as IFNgamma release after 16 hrs by immunoassay. In outline: as §2

Calls of active or inactive are those of the source. The rule behind the calls is not given here.

Toll-like receptor 4 (Homo sapiens), sequence (O00206 whole entry): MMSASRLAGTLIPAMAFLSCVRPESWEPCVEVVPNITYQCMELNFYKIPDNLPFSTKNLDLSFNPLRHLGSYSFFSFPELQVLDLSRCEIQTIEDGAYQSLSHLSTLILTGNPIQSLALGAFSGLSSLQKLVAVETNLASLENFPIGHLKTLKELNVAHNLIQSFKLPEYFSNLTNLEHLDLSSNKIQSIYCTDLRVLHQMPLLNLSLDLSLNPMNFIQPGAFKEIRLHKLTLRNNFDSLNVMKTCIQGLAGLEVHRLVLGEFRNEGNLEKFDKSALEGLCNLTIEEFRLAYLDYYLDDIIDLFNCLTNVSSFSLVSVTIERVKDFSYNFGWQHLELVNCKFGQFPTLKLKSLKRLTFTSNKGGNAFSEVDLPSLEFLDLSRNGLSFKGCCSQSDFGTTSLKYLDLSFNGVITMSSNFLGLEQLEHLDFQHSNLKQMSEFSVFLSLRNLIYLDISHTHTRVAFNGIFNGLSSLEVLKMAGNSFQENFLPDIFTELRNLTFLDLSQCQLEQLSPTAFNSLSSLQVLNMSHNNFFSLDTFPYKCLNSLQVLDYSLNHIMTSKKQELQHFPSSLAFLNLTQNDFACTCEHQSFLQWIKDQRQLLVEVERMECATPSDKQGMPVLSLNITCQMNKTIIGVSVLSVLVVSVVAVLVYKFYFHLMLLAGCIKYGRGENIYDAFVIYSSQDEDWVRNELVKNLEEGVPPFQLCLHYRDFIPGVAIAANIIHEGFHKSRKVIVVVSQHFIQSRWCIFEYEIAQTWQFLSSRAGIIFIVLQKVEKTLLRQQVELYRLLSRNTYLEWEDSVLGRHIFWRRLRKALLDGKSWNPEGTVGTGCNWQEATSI
Toll-like receptor 2 (Homo sapiens), sequence (O60603 whole entry): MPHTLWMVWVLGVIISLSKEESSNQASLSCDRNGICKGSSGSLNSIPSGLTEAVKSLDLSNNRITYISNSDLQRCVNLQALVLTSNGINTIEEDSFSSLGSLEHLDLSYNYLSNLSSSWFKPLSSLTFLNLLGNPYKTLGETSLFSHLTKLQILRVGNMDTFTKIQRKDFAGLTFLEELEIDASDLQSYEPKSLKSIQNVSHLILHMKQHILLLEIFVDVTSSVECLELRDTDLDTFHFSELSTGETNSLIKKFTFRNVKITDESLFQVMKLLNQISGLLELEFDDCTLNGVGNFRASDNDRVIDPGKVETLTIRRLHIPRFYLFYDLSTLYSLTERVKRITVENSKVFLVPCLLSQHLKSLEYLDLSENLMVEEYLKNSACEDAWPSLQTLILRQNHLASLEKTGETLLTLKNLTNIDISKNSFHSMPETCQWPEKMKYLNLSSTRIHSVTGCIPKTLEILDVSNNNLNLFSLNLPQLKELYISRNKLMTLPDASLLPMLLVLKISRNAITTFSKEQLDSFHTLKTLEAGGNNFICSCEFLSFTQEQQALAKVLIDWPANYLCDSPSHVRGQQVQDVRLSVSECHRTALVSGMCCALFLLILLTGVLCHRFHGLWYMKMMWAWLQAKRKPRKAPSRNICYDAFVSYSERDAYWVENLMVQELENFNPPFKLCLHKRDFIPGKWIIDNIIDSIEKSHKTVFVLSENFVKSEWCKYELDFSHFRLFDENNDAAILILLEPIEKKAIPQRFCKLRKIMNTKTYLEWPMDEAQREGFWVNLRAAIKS

Turning to `CCCCCn1c(N)nc2c(C)cccc21`, the result in experiment [1], in experiment [2] and in experiment [3] was inactive. In addition, the result in experiment [4] and in experiment [5] was Active.
For the molecule `CCCCNc1nc(N)nc(-c2ccccc2)c1CCCCN`, the outcome in experiment [1], in experiment [2], in experiment [3], in experiment [6], in experiment [4] and in experiment [5] was inactive.
Consider `CCCCNc1nc(N)nc(C)c1CCCCN`, for which the result in experiment [1], in experiment [2], in experiment [3], in experiment [4] and in experiment [5] was inactive. Also, the result in experiment [6] was Active.
As for `CCCCNc1nc(N)nc(C)c1I`, the result in experiment [1], in experiment [2] and in experiment [3] was inactive. Also, the result in experiment [6], in experiment [4] and in experiment [5] was Active.
With `CCCCNc1cc(-c2ccccc2)nc(N)n1`, the result in experiment [1], in experiment [2], in experiment [3], in experiment [6], in experiment [4] and in experiment [5] was inactive.
